Six compounds from ChEMBL document CHEMBL4619737, “Influence of side-chain changes on histone deacetylase inhibitory and cytotoxicity activities of curcuminoid derivatives” (Bioorg Med Chem Lett, 2020) can be followed below.

Experiment [1] has as its system Vero. Put plainly: Cytotoxicity against African green monkey Vero cells assessed as reduction in cell viability incubated for 72 hrs by MTT assay. It is filed as cell-based. The settings on record: Chlorocebus sabaeus. Background: Tetrazolium dyes change colour on reduction, which living cells bring about.
The subject of experiment [2] is Vero. Description: Cytotoxicity against African green monkey Vero cells assessed as reduction in cell viability incubated for 48 hrs by MTT assay. It is filed as cell-based. The settings on record: Chlorocebus sabaeus.
The subject of experiment [3] is Vero. Description: Cytotoxicity against African green monkey Vero cells assessed as reduction in cell viability incubated for 24 hrs by MTT assay. Type of experiment: cell-based. Conditions: Chlorocebus sabaeus.
Experiment [4] relates to HeLa. Put plainly: Antiproliferative activity against human HeLa cells incubated for 24 hrs by MTT assay. Type of experiment: functional, cell-based.
Experiment [5] relates to HeLa. Put plainly: Antiproliferative activity against human HeLa cells incubated for 48 hrs by MTT assay. It is filed as functional, cell-based.
The subject of experiment [6] is HeLa. Put plainly: Antiproliferative activity against human HeLa cells incubated for 72 hrs by MTT assay. It is filed as functional, cell-based.
The subject of experiment [7] is HCT-116. Description: Antiproliferative activity against human HCT116 cells incubated for 24 hrs by MTT assay. Type of experiment: functional, cell-based. The settings on record: HCT-116, 24 h.
Experiment [8] deals with HCT-116. Description: Antiproliferative activity against human HCT116 cells incubated for 48 hrs by MTT assay. Type of experiment: functional, cell-based. Conditions: HCT-116, 48 h.
Experiment [9] concerns HCT-116. Description: Antiproliferative activity against human HCT116 cells incubated for 72 hrs by MTT assay. Type of experiment: functional, cell-based. The settings on record: HCT-116, 72 h.
In experiment [10] the test system is MCF7. Put plainly: Antiproliferative activity against human MCF7 cells incubated for 24 hrs by MTT assay. Type of experiment: functional, cell-based. The settings on record: MCF7, 24 h.
In experiment [11] the test system is MCF7. Description: Antiproliferative activity against human MCF7 cells incubated for 48 hrs by MTT assay. Type of experiment: functional, cell-based. Conditions: MCF7, 48 h.
Experiment [12] deals with MCF7. Put plainly: Antiproliferative activity against human MCF7 cells incubated for 72 hrs by MTT assay. It is filed as functional, cell-based. Conditions: MCF7, 72 h.
For experiment [13], the target named is Histone deacetylase (Homo sapiens) (UniProt Q13547+O15379+Q9UBN7+Q92769+Q9UQL6+Q8WUI4+Q9BY41+Q96DB2+P56524+Q9UKV0+Q969S8). Description: Inhibition of HDAC in human HCT116 cells assessed as accumulation of acetylated histone H3 levels at 40 ug/ml incubated for 24 hrs by Western blot analysis. Conditions: HCT-116. It is filed as cell-based. An outline of the steps:
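HCT116 cells exposed for 24 h to compound at 10–60 μg/mL, with a 1:1 (v/v) absolute ethanol/DMSO vehicle control. Cells were harvested, and extracted proteins were separated by SDS-PAGE. Acetylated H3 was detected by immunoblotting with ERK1/2 as the loading control. Band intensities were quantified by densitometry and expressed as fold relative to the internal control.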

For a further experiment, the target named is Histone deacetylase 1 (Homo sapiens, UniProt Q13547). Put plainly: Inhibition of HDAC1 (unknown origin).
Sequence of Histone deacetylase 1 (Q13547 whole entry): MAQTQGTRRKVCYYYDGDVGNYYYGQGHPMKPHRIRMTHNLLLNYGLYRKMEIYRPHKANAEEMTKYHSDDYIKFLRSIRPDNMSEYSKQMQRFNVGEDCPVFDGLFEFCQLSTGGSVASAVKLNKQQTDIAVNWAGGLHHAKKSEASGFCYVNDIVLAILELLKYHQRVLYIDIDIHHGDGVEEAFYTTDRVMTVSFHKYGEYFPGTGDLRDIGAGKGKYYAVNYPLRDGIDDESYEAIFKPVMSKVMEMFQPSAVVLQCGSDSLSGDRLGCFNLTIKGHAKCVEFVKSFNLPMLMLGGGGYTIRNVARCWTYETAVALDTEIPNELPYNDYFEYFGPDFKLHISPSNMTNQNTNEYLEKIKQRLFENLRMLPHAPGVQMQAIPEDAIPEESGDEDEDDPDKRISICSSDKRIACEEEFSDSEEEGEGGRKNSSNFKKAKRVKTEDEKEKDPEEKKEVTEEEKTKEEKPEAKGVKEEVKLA
The next experiment has as its target Histone deacetylase 2 (Homo sapiens, UniProt Q92769). Put plainly: Inhibition of HDAC2 (unknown origin).
For another experiment, the target named is T1, Histone deacetylase 8 (Homo sapiens, UniProt Q9BY41).
T1 sequence (Q9BY41 whole entry): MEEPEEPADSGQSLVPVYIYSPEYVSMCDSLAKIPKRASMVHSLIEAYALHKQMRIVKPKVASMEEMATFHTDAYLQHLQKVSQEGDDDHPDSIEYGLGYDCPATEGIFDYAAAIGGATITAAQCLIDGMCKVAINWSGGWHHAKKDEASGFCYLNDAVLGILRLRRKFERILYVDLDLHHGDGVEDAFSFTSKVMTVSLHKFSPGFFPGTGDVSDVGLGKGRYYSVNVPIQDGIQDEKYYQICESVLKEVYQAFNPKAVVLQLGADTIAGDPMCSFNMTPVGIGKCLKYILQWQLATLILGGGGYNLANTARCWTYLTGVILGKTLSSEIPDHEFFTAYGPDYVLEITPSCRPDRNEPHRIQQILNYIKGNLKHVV
Description: Inhibition of HDAC8 (unknown origin).

The target in the next experiment is Histone deacetylase. Description: Inhibition of HDAC in human HeLa cell nuclear extract using fluor-de-lys as substrate by spectrofluorometric analysis. It is filed as cell-free.

Converted amounts (≈) assume the structure as drawn. The source made the active and inactive calls. The calls are words filed in the database; no cut-off is given here.

Sequence of Histone deacetylase 2 (Q92769 whole entry): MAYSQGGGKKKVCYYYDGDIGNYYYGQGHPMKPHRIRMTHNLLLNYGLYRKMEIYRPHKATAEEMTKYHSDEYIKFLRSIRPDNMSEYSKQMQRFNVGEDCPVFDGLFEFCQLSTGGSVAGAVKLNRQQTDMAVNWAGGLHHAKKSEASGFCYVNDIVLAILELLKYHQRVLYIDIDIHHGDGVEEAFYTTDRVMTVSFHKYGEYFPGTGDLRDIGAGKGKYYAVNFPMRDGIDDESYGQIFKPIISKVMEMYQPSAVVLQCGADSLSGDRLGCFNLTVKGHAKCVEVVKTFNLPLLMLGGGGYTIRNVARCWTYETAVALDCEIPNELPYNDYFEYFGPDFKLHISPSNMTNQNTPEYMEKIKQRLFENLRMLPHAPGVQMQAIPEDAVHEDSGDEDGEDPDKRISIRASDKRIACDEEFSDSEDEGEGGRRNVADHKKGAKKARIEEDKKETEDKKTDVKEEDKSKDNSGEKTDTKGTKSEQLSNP

Regarding `COc1cc(/C=C/C(=O)/C=C(O)/C=C/c2ccc(OC(C)C(N)=O)c(OC)c2)ccc1OC(C)C(N)=O` (centres undefined), the IC50 (commonly the point on the concentration scale where inhibition reaches its midpoint) in the experiment with Vero [1] was 18.7 µg/mL (≈ 36.5 µM); with Vero [2], 25.6 µg/mL (≈ 50.1 µM); in the experiment on Vero [3], greater than 100 µg/mL; in the experiment on HeLa [4], 32.3 µg/mL (≈ 63.3 µM); in the experiment on HeLa [5], 25.8 µg/mL (≈ 50.5 µM); in the experiment with HeLa [6], 19.6 µg/mL (≈ 38.3 µM). Also, the IC50 came to 27.9 µg/mL (≈ 54.7 µM) in the experiment on HCT-116 [7]; 23.7 µg/mL (≈ 46.4 µM) in the experiment on HCT-116 [8]; 14.6 µg/mL (≈ 28.6 µM) with HCT-116 [9]; 51.4 µg/mL (≈ 101 µM) with MCF7 [10]; 38.3 µg/mL (≈ 75.1 µM) in the experiment with MCF7 [11]; 30.7 µg/mL (≈ 60.2 µM) with MCF7 [12]. Moreover, the inhibition entry in [13] is “Active”. For the same compound, the Ki (usually a dissociation constant, usually derived from enzyme kinetics or from competition with a known ligand) is 0.936 µM at Histone deacetylase 1, 0.55 µM at Histone deacetylase 2 and 0.88 µM on Histone deacetylase 8.

For `COc1cc(/C=C/C(=O)/C=C(O)/C=C/c2ccc(OCC(=O)O)c(OC)c2)ccc1OCC(=O)O`, the IC50 in the experiment with Vero [1], in the experiment on Vero [2], with Vero [3], with HeLa [4], in the experiment with HeLa [5] and with HeLa [6] was greater than 100 µg/mL each time. Moreover, the half-maximal inhibitory concentration (IC50) with HCT-116 [7], in the experiment with HCT-116 [8], in the experiment with HCT-116 [9], with MCF7 [10], in the experiment on MCF7 [11] and in the experiment on MCF7 [12] was greater than 100 µg/mL each time. Moreover, the Ki was determined as 1.96 µM at Histone deacetylase 1, 3.99 µM on Histone deacetylase 2 and 14.2 µM at Histone deacetylase 8.

In the case of `COc1cc(/C=C/C(=O)CC(=O)/C=C/c2ccc(O)c(OC)c2)ccc1O` [CURCUMIN], the IC50 in the experiment on Vero [1] came to 11 µg/mL (≈ 29.8 µM); with Vero [2] it was 17.9 µg/mL (≈ 48.5 µM); with Vero [3] it was 25 µg/mL (≈ 67.9 µM); in the experiment with HeLa [4], 5.39 µg/mL (≈ 14.6 µM); in the experiment with HeLa [5] it was 3.57 µg/mL (≈ 9.69 µM); in the experiment with HeLa [6], 3.56 µg/mL (≈ 9.66 µM). Further, the IC50 amounted to 3.83 µg/mL (≈ 10.4 µM) in the experiment with HCT-116 [7]; 2.67 µg/mL (≈ 7.25 µM) in the experiment with HCT-116 [8]; 2.4 µg/mL (≈ 6.51 µM) in the experiment with HCT-116 [9]; 2.94 µg/mL (≈ 7.98 µM) in the experiment on MCF7 [10]; 2.08 µg/mL (≈ 5.65 µM) with MCF7 [11]; 2.03 µg/mL (≈ 5.51 µM) with MCF7 [12].

`COc1cc(CNC(=O)CCCCC(O)CC(C)C)ccc1O` (centres undefined) returned a 50% inhibitory concentration (IC50) against Histone deacetylase of 72 µM.

Consider `CCC(C)Oc1ccc(/C=C/C(O)=C/C(=O)/C=C/c2ccc(O)c(OC)c2)cc1` (centres undefined), for which the concentration for half-maximal inhibition (IC50) in the experiment with Vero [1] was greater than 100 µg/mL; in the experiment with Vero [2], greater than 100 µg/mL; in the experiment with Vero [3], greater than 100 µg/mL; in the experiment on HeLa [4], 55.2 µg/mL (≈ 140 µM); with HeLa [5], 14 µg/mL (≈ 35.6 µM); with HeLa [6], 9.33 µg/mL (≈ 23.7 µM). For the same compound, the half-inhibitory concentration (IC50) in the experiment on HCT-116 [7] was 43.6 µg/mL (≈ 111 µM); in the experiment on HCT-116 [8], 8.53 µg/mL (≈ 21.6 µM); with HCT-116 [9] it was 7.33 µg/mL (≈ 18.6 µM); in the experiment on MCF7 [10], greater than 100 µg/mL; in the experiment with MCF7 [11], 46.3 µg/mL (≈ 117 µM); in the experiment on MCF7 [12], 18.1 µg/mL (≈ 45.8 µM). The Ki on Histone deacetylase 1 came to 2.5 µM; at Histone deacetylase 2, 1.06 µM; on Histone deacetylase 8 it was 3.6 µM.

With `CCC(C)Oc1ccc(/C=C/C(=O)/C=C(O)/C=C/c2ccc(OC(C)CC)c(OC)c2)cc1OC` (centres undefined), the IC50 in the experiment on Vero [1] was greater than 100 µg/mL; with Vero [2], greater than 100 µg/mL; in the experiment on Vero [3], greater than 100 µg/mL; in the experiment on HeLa [4], greater than 100 µg/mL; with HeLa [5], 17.5 µg/mL (≈ 36.4 µM); with HeLa [6], 10.2 µg/mL (≈ 21.2 µM). Also, the IC50 is 28.7 µg/mL (≈ 59.7 µM) in the experiment on HCT-116 [7]; 10.8 µg/mL (≈ 22.5 µM) in the experiment on HCT-116 [8]; 7.89 µg/mL (≈ 16.4 µM) with HCT-116 [9]; greater than 100 µg/mL in the experiment on MCF7 [10]; 42.1 µg/mL (≈ 87.6 µM) in the experiment on MCF7 [11]; 13.9 µg/mL (≈ 28.9 µM) in the experiment with MCF7 [12]. Besides, the inhibitory constant (Ki) on Histone deacetylase 1 is 20.7 µM; at Histone deacetylase 2, 7.47 µM; on Histone deacetylase 8, 10.2 µM.
